The first assay has as its system HT-29. Put plainly: Antiproliferative activity against human HT-29 assessed as growth inhibition after 48 hrs by SRB assay. It counts as functional. The following applies: HT-29, 48 h. The method in brief:
(§1)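 Cells kept in RPMI 1640 with 10% FBS, nonessential amino acids and penicillin/streptomycin, seeded and cultured overnight. Six wells fixed with 10% TCA at drug addition (T0). Compound exposure 48 h, then TCA fixation, 0.4% SRB in 1% acetic acid 10 min at room temperature, dye dissolved in 10 mM Tris base, OD 515 nm. Growth computed from T0, control and treated readings. GI50 is the concentration giving 50% growth inhibition. Doxorubicin served as positive control.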
For orientation: GI50 means the concentration that inhibits growth by half. As to `COc1ccc(-c2oc3c(OC)c(OC)ccc3c(=O)c2OC)cc1O` [DIPLOTRIN B], the GI50 stood at 7.5 µM.
Still for that read-out and setting: for `COc1cc([C@H]2Oc3cc(-c4cc(=O)c5c(O)cc(O)cc5o4)ccc3O[C@@H]2CO)cc(OC)c1O` the value was 4.1 µM; for `COc1ccc2c(c1O)COc1c-2oc2c(OC)c(OC)ccc2c1=O`, more than 10 µM.
On the same count and under the same terms, for `COc1cccc2c1C(=O)c1c(O)c3c(c(O)c1C2=O)C[C@@](O)(C(=O)CO)C[C@@H]3O[C@H]1C[C@H](N)[C@H](O)[C@H](C)O1` [DOXORUBICIN] the value was 0.12 µM; for `COc1ccc2c(=O)cc(-c3cc(OC)c(OC)cc3O)oc2c1` [DIPLOTRIN C], more than 10 µM.
Regarding `COc1cc(O)c(-c2oc3c(OC)c(OC)ccc3c(=O)c2OC)cc1O` [DIPLOTRIN A], the 50% growth inhibitory concentration (GI50) is more than 10 µM.

Another assay deals with AGS. Put plainly: Antiproliferative activity against human AGS assessed as growth inhibition after 48 hrs by SRB assay.
Conditions: not given
It counts as functional. The method in brief:
as §1
For `COc1ccc(-c2oc3c(OC)c(OC)ccc3c(=O)c2OC)cc1O` [DIPLOTRIN B], the GI50 was found to be 1.7 µM.
The same measure, in the same setting: then `COc1cc([C@H]2Oc3cc(-c4cc(=O)c5c(O)cc(O)cc5o4)ccc3O[C@@H]2CO)cc(OC)c1O`, with 24.8 µM; and `COc1ccc2c(c1O)COc1c-2oc2c(OC)c(OC)ccc2c1=O`, with more than 10 µM.
Still for that read-out and setting: for `COc1cccc2c1C(=O)c1c(O)c3c(c(O)c1C2=O)C[C@@](O)(C(=O)CO)C[C@@H]3O[C@H]1C[C@H](N)[C@H](O)[C@H](C)O1` [DOXORUBICIN] the value was 0.01 µM; for `COc1ccc2c(=O)cc(-c3cc(OC)c(OC)cc3O)oc2c1` [DIPLOTRIN C], more than 10 µM.
Same read-out and setting: then `COc1cc(O)c(-c2oc3c(OC)c(OC)ccc3c(=O)c2OC)cc1O` [DIPLOTRIN A], with more than 10 µM.

Another assay relates to PC-3. As to the kind of experiment: Antiproliferative activity against human PC3 assessed as growth inhibition after 48 hrs by SRB assay. The class given is functional. The note with it: PC-3, 48 h. The method in brief:
as §1
As to `COc1ccc(-c2oc3c(OC)c(OC)ccc3c(=O)c2OC)cc1O` [DIPLOTRIN B], the GI50 was 20.8 µM.
Same read-out and setting: then `COc1cc([C@H]2Oc3cc(-c4cc(=O)c5c(O)cc(O)cc5o4)ccc3O[C@@H]2CO)cc(OC)c1O`, with 2.3 µM; and `COc1ccc2c(c1O)COc1c-2oc2c(OC)c(OC)ccc2c1=O`, with more than 10 µM; and `COc1cccc2c1C(=O)c1c(O)c3c(c(O)c1C2=O)C[C@@](O)(C(=O)CO)C[C@@H]3O[C@H]1C[C@H](N)[C@H](O)[C@H](C)O1` [DOXORUBICIN], with 0.09 µM.
With `COc1ccc2c(=O)cc(-c3cc(OC)c(OC)cc3O)oc2c1` [DIPLOTRIN C], the GI50 is more than 10 µM.
On the same count and under the same terms, for `COc1cc(O)c(-c2oc3c(OC)c(OC)ccc3c(=O)c2OC)cc1O` [DIPLOTRIN A] the value was more than 10 µM.

The test system of another assay is A549. As to the kind of experiment: Antiproliferative activity against human A549 assessed as growth inhibition after 48 hrs by SRB assay. The class given is functional. The note with it: A549, 48 h. The method in brief: as §1
On the technique in general: The SRB assay estimates cell density from bound dye.
`COc1ccc(-c2oc3c(OC)c(OC)ccc3c(=O)c2OC)cc1O` [DIPLOTRIN B]: the concentration for 50% growth inhibition (GI50) was determined as 2.7 µM.
For `COc1cc([C@H]2Oc3cc(-c4cc(=O)c5c(O)cc(O)cc5o4)ccc3O[C@@H]2CO)cc(OC)c1O`, the GI50 was determined as 20.3 µM.
As for `COc1ccc2c(c1O)COc1c-2oc2c(OC)c(OC)ccc2c1=O`, the 50% growth inhibitory concentration (GI50) was more than 10 µM.
On to `COc1cccc2c1C(=O)c1c(O)c3c(c(O)c1C2=O)C[C@@](O)(C(=O)CO)C[C@@H]3O[C@H]1C[C@H](N)[C@H](O)[C@H](C)O1` [DOXORUBICIN], for which the GI50 was 0.27 µM.
On the same count and under the same terms, for `COc1ccc2c(=O)cc(-c3cc(OC)c(OC)cc3O)oc2c1` [DIPLOTRIN C] the value was more than 10 µM.
Still for that read-out and setting: then `COc1cc(O)c(-c2oc3c(OC)c(OC)ccc3c(=O)c2OC)cc1O` [DIPLOTRIN A], with more than 10 µM.

Values taken from ChEMBL document CHEMBL1909614, “5-deoxyflavones with cytotoxic activity from Mimosa diplotricha” (2011).
